Source: PubChem (several laboratories)
Compounds with a hit are over-represented: about 12% of the library has one in this group of screens.
WT yeast gro inh = growth inhibition of WT yeast, mitochondrial fusion screen; inhibition, % at 10 µM; mitochondrial fusion phenotypic screen, WT strain; AID 1362; actives 2.1% (n = 190,000); in the data active = inhibition above about 58%; tested in S. cerevisiae
L major viab = inhibitors of Leishmania major promastigote growth; Leishmania major promastigotes, resazurin fluorescence viability; inhibition, % at 10 µM; actives 9% (n = 200,000); AID 1063; in the data active = inhibition above about 50%;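 note: promastigotes grown with compound for 44 hours at 28 °C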
Cl transport mod = modulators of human KCC2 chloride dependent transport. AID 1456. KCC2 cells, thallium flux FluoZin-2 fluorescence. B-score of Tl+ flux slope (higher = more flux/activation; lower = inhibition) at 10 µM. actives 2.2% (n = 190,000);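 active = thallium flux slope and its plate-corrected score both differing from the plate sample mean at a set confidence after two filtering rounds, in either direction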;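 note: slope of fluorescence scaled to starting intensity during 10 to 20 s after thallium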
Target sequence (Q9H2X9 whole entry, looked up): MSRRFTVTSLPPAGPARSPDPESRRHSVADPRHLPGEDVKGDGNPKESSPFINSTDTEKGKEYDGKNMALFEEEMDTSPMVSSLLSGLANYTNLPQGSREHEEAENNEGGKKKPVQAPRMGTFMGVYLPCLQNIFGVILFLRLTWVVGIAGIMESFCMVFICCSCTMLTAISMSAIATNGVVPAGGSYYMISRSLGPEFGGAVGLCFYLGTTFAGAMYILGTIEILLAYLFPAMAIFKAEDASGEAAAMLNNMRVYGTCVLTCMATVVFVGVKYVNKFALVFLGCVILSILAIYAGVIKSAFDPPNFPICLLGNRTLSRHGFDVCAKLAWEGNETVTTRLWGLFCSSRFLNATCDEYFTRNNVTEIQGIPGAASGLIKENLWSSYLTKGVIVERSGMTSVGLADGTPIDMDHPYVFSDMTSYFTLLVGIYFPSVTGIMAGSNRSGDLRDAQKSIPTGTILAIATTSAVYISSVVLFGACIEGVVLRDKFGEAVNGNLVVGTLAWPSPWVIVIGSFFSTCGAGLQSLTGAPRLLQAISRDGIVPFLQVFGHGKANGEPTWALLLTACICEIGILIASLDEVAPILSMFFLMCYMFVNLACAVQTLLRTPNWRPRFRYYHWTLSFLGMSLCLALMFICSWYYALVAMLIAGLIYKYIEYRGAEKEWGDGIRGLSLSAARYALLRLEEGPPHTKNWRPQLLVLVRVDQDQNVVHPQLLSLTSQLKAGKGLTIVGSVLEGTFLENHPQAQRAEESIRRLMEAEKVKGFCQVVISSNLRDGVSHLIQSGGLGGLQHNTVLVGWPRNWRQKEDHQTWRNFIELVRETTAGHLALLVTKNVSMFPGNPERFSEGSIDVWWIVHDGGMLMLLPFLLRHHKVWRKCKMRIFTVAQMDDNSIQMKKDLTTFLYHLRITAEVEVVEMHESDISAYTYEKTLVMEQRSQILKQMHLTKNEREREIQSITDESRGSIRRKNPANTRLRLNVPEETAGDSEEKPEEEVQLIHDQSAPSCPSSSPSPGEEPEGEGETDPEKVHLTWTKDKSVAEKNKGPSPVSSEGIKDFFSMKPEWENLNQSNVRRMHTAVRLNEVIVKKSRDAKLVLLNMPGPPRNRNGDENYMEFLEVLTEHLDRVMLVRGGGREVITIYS
Diaphorase inh = inhibits diaphorase or chemically oxidizes, flagging diaphorase assay artifacts | diaphorase resazurin-to-resorufin fluorescence, NADH, 16 min; bacterial (C. kluyveri) enzyme, not human | inhibition, % at 20 µM | actives 0.69% (n = 190,000);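 active = primary screen inhibition at 20 µM above a set limit, cut at about 50% in these data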
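controls = No-NADH positive control and DMSO neutral control | system = Clostridium kluyveri diaphorase enzyme | timing = reaction incubation of 16 min at room temperature | signal = resorufin fluorescence 544/590 nm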
Diaphorase act = diaphorase activation or chemical reduction counter-screen; activation factor at 20 µM; actives 0.005% (n = 190,000); Diaphorase/resazurin coupled assay, resorufin fluorescence, 16 min; hits give high values; 1 = vehicle wells, 0 = NADH-free wells; AID 1229;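 active = diaphorase activity raised at least twofold by the compound at 20 µM; inactive = activation factor below 2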
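test system = bacterial diaphorase enzyme (C. kluyveri) | quantity = enzyme 0.07 U/mL final | reagent = NADH substrate 0.114 mM plus resazurin dye 0.1 mM, final | incubation = 16 min enzyme reaction, ambient temperature | buffer or medium = HEPES pH 7.4 buffer with MgCl2 and Tween 20 | signal = fluorescence of resorufin, 544 nm excitation, 590 nm emission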
ROMK primary = modulators of human ROMK potassium channel; AID 1918; actives 2% (n = 130,000); Tet-inducible ROMK, thallium flux fluorescence; actives lie on both sides; B-score at 10 µM;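 active = signal ratio slope over the read window, or its plate-corrected B-score, at least 3 SD from the plate mean, either direction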;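 note: B-score of the F/F0 ratio slope over 7 to 12 s after thallium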
Large screens that a line does not name were inactive.

c1csc(COc2ccccc2CNC2CCCCC2)c1	L major viab 80.7 (no result: ROMK primary)
CCN(c1ccccc1)S(=O)(=O)c1ccc(NC(=S)NC(=O)c2cccs2)cc1	L major viab 85.3, Cl transport mod 16.4 (no result: ROMK primary)
COc1ccc(N(CC(=O)Nc2ccc3c(c2)OCO3)S(=O)(=O)c2ccc(C)cc2)cc1OC	L major viab 62.7
O=C1CC(c2cccc(Cl)c2)Cc2nc(N3CCN(c4ccccc4)CC3)ncc21 (stereo not given)	none (no result: ROMK primary)
CCC(C)NC(=O)c1cn(CC)c2cc(N3CCN(C)CC3)c(F)cc2c1=O (stereo not given)	none (no result: WT yeast gro inh, L major viab, Diaphorase inh, Diaphorase act, ROMK primary)
CN(CCC#N)C(=O)COC(=O)c1c2c(nc3ccccc13)/C(=C/c1ccco1)CC2	none (no result: ROMK primary)
CN1c2ccccc2C(C)(C)C12CC(c1ccc(Cl)c(S(=O)(=O)N3CCCC3)c1)=NO2 (stereo not given)	L major viab 69.0
CCCN1CC=C2C(C#N)=C(N)C(C#N)(C#N)C(c3cccc(OC)c3OC)C2C1 (stereo not given)	none (no result: ROMK primary)
COc1ccc(OC)c(C2C=C(c3ccc(C)c(C)c3)Nc3nnnn32)c1 (stereo not given)	none (no result: L major viab, Cl transport mod, ROMK primary)
CN1CCN(c2nc(-c3cccs3)cs2)CC1	none
Cc1cc(C)c2c(n1)nn1c(NCCCN3CCOCC3)cc(C)nc21	none (no result: WT yeast gro inh, Cl transport mod, Diaphorase inh, Diaphorase act)
O=C(Nc1cccc([N+](=O)[O-])c1)Nc1ccc2c(c1)OCCO2	none
N#CC[n+]1cc(-c2ccc(Cl)cc2)n2c1CCC2	none (no result: Cl transport mod, ROMK primary)
O=C(O)C1CCN(Cc2ccccn2)CC1	none
C#CCNC(=O)C1=C[C@@H](c2ccccc2)C[C@@H](OCc2ccc(CO)cc2)O1	Diaphorase inh 56 (no result: ROMK primary)
COc1cc(/C=N/OCC(=O)Nc2cc(C)cc(C)c2)ccc1OCc1ccc(Cl)cc1	L major viab 96
CCN(c1ccc(NC(=O)CCNC(=O)c2ccco2)cc1)C(C)C	L major viab 54 (no result: ROMK primary)
CCCCC[C@H](O)/C=C/[C@@H]1[C@@H](CCCCCCC(=O)O)[C@@H](O)C[C@H]1O	none (no result: ROMK primary)
CC(C)/C=C1\CCCCC1N(C)C(=O)NC(C)C (stereo not given)	none (no result: Cl transport mod)
C=CCCCCCCCC(=O)OC	none (no result: ROMK primary)
COc1ccc(C)cc1NC(=S)NC(C)c1ccc(OC)c(OC)c1 (stereo not given)	WT yeast gro inh 64, L major viab 54
Cc1ccc(-c2n[nH]c(=S)n2-c2ccccc2)cc1	none (no result: ROMK primary)
Cc1ccsc1/C=N/Nc1nc(=O)[nH]nc1C	WT yeast gro inh 70
COc1cccc(C(=O)OCc2ccccc2C#N)c1O	none (no result: ROMK primary)
COc1cccc(NC(=S)NCc2ccncc2)c1	L major viab 68.2 (no result: ROMK primary)
Cc1ccc(C)c(N2CCN(c3cnn(-c4nc5ccccc5s4)c(=O)c3Cl)CC2)c1	none (no result: ROMK primary)
O=C(CCC(=O)N(CC(=O)NC1CCCCC1)CC1CCCO1)Nc1nccs1 (stereo not given)	none (no result: Cl transport mod)
COc1ccc(/C=N/OCC(=O)NC(c2ccccc2)c2ccccc2)c(OC)c1	L major viab 100
CN1C(=O)/C(=C/c2cn(CC(=O)N3CCCCC3)c3ccccc23)c2ccccc21	L major viab 86.1 (no result: Cl transport mod)
CCn1cc(C(=O)NCc2ccco2)c(=O)c2cc(S(=O)(=O)N3CCCCCC3)ccc21	none (no result: ROMK primary)
CC1CCc2c(sc(NC(=O)CCCn3cnc([N+](=O)[O-])n3)c2C(N)=O)C1 (stereo not given)	L major viab 92
O=C(CN1C(=O)CCC1=O)Nc1ccc(Cc2ccc(NC(=O)CN3C(=O)CCC3=O)cc2)cc1	none
CCOc1ccc2nc(N/C(N)=N/C(=S)Nc3ccc(OC)cc3)nc(C)c2c1	L major viab 72
CCC1=NN(S(=O)(=O)c2ccc(C)cc2)C(O)(C(F)(F)F)C1 (stereo not given)	none
CCOC(=O)c1ccc(NC(=O)C2CCN(S(=O)(=O)c3ccccc3)CC2)cc1	none (no result: Diaphorase inh, Diaphorase act, ROMK primary)
Cc1cc(C(=O)N/N=C/c2ccccc2Br)no1	ROMK primary 3.1
CC(C)c1ccc(CNc2ccc(N3CCOCC3)cc2)cc1	L major viab 81.1
CCOc1cccc(/C=N/Nc2ccc(S(=O)(=O)N(CC)CC)cn2)c1O	L major viab 82
COC(=O)c1cc(=O)n(Cc2cccs2)c(=Nc2ccc(F)cc2)s1	L major viab 98 (no result: ROMK primary)
CC(=O)c1c(N2CCCC2)[nH]c(-c2ccccc2)nc1=S	Cl transport mod 33, ROMK primary 4.8
COC(=O)Nc1cccn(Cc2c(Cl)cccc2Cl)c1=O	Diaphorase inh 51 (no result: ROMK primary)
CCn1c(C(=O)N2CCCC(C(=O)NCCCc3ccccc3)C2)cc2sccc21 (stereo not given)	L major viab 99 (no result: Cl transport mod, ROMK primary)
CCN(CC)C(=S)SCC(=O)c1ccccc1	none
CCC(=O)c1ccc(OCC(O)CN2CCN(C(c3ccccc3)c3ccccc3)CC2)cc1 (stereo not given)	L major viab 59.9 (no result: Cl transport mod, ROMK primary)
Cc1cc(C)c(S(=O)(=O)N2CCCOC2CNC(=O)C(=O)NCCc2c[nH]c3ccccc23)c(C)c1 (stereo not given)	L major viab 93
Cn1c(NCc2cccc(Br)c2)nc2ccccc21	L major viab 60.9 (no result: ROMK primary)
Cc1ccc(C(C)NC(=O)/C(C#N)=C\c2c(C)[nH]c3ccccc23)cc1 (stereo not given)	WT yeast gro inh 87.8
CC1CCCN(CC(O)COC(c2ccccc2)c2ccccc2)C1 (stereo not given)	L major viab 99
O=C(CCn1c(=O)[nH]c2ccccc2c1=O)N1CCN(c2cccc(C(F)(F)F)c2)CC1	none (no result: Cl transport mod)
CCC(=O)Oc1ccc(-c2nc(-c3cccnc3)no2)cc1	none
O=C(N/N=C\c1ccc([N+](=O)[O-])o1)C1COc2ccccc2O1 (stereo not given)	L major viab 100.0
CC1(C)CC(=O)c2c(O)cc(OCc3ccc([N+](=O)[O-])cc3)cc2O1	WT yeast gro inh 83 (no result: Cl transport mod, ROMK primary)
COc1ccc(S(=O)(=O)N2CCCN(CC(=O)Nc3ccc4c(c3)OCO4)CC2)cc1	none
Oc1c(Br)cc(Br)cc1CNc1ccc(F)cc1	WT yeast gro inh 83 (no result: Cl transport mod)
S=C(NCc1ccccc1)N1CCN(Cc2ccc3c(c2)OCO3)CC1	WT yeast gro inh 60, L major viab 92
CCOc1cc(CNc2ccc(N3CCCC3)cc2)cc(Cl)c1OC	Diaphorase inh 67.9
CCOC(=O)C1=NN(c2ccc(OC)cc2)C(c2ccccc2)CC1=O (stereo not given)	L major viab 60.6 (no result: ROMK primary)
Cc1c(-c2cccc(NC(=O)c3cccs3)c2)nc2ncccn12	L major viab 75.2 (no result: ROMK primary)
NC(=S)N/N=C/c1cn(-c2ccccc2)nc1-c1cccnc1	none (no result: WT yeast gro inh, L major viab, Diaphorase inh, Diaphorase act)
CCC1CCCCN1C1Sc2ccc(C(=O)OC)cc2NC1=O (stereo not given)	L major viab 100
Cn1c(=O)c2c(nc(N/N=C/c3cccs3)n2Cc2ccccc2)n(C)c1=O	none (no result: ROMK primary)
CCOC(=O)c1sc2nc(CSc3ccccc3)nc(N3CCCN(C)CC3)c2c1C	WT yeast gro inh 92.6, L major viab 100.2
O=C(C[N+]1(CC#Cc2ccccc2)CCCCC1)c1ccccc1	none (no result: Cl transport mod)
